Data set [1] deals with T1, Mu-type opioid receptor (Homo sapiens, UniProt P35372). The data set can be described thus: Displacement of [3H]DAMGO from human MOR expressed in HEK293 cell membranes incubated for 90 mins by liquid scintillation counting. The method in brief:
(§1)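 Compound (10^-12 to 10^-4 M) incubated 90 min at 25°C in 100 mM Tris-HCl with 0.3% BSA. Cold ligands define nonspecific binding. Filters presoaked in 0.3% polyethylenimine; liquid scintillation counting. Ki from IC50 by Cheng-Prusoff; triplicate.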
(In a radioligand displacement assay an active substance lowers the binding of a labelled ligand.)

The target in data set [2] is T2, Delta-type opioid receptor (Homo sapiens, UniProt P41143). The data set can be described thus: Displacement of [3H]diprenorphine from human DOR expressed in HEK293 cell membranes incubated for 90 mins by liquid scintillation counting.
T2 sequence (P41143 whole entry): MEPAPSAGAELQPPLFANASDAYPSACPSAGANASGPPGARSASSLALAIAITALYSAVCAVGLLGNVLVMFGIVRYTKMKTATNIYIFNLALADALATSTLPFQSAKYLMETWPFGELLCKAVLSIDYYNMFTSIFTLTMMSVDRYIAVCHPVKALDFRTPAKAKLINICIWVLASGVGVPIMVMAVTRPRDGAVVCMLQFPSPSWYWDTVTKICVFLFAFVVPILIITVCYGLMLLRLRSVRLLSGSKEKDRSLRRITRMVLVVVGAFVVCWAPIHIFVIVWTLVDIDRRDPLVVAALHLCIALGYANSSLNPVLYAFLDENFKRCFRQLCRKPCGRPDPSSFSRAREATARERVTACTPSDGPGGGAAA
The target in data set [3] is T3, Kappa-type opioid receptor (Homo sapiens, UniProt P41145). Nature of the data set: Displacement of [3H]U69,593 from human KOR expressed in HEK293 cell membranes incubated for 90 mins by liquid scintillation counting. The method in brief:
as §1

The target of data set [4] is T1, Mu-type opioid receptor. The data set can be described thus: Displacement of [3H]DAMGO from human MOR expressed in HEK293 cell membranes at […] incubated for 90 mins by liquid scintillation counting.
The target of data set [5] is T1, Mu-type opioid receptor. Type of data set: functional, cell-based, HEK293.
Data set [6] has as its target T1, Mu-type opioid receptor. The data set can be described thus: Agonist activity at human MOR expressed in HEK293 cells assessed as inhibition of forskolin-induced cAMP accumulation at 10^-12 to 10^-4 M by EIA method. The format is functional, cell-based. The procedure, abridged: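 Whole HEK-293 cells stably expressing hMOR, in serum-free medium with 0.5 mM IBMX, exposed 15 min at 37°C to 10 μM forskolin with or without compound (0.001 nM-100 μM). cAMP measured by EIA kit. Triplicate determinations; IC50 and Emax (% vehicle) as mean ± SE of 5-6 independent experiments.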
In general terms: Cyclic AMP is a second messenger, typically raised through Gs and lowered through Gi signalling.

Data set [7] concerns the target T2, Delta-type opioid receptor. The data set can be described thus: Antagonist activity at human DOR expressed in HEK293 cells assessed as reduction of DPDPE-induced inhibition of forskolin-induced cAMP accumulation by EIA method. Type of data set: functional, cell-based. The procedure, abridged: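 HEK-293 cells stably expressing hDOR, in serum-free medium with 0.5 mM IBMX, exposed 15 min at 37°C to 10 μM forskolin plus 10 μM DPDPE, with or without compound (0.001 nM-100 μM). cAMP by EIA kit. Triplicate determinations; IC50 as mean ± SE of 5-6 independent experiments.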

Data set [8] addresses T1, Mu-type opioid receptor. Nature of the data set: Antagonist activity at human MOR expressed in HEK293 cells assessed as reduction of DAMGO-induced inhibition of forskolin-induced cAMP accumulation by EIA method. The format is functional, cell-based.
The target of data set [9] is T3, Kappa-type opioid receptor. The data set can be described thus: Antagonist activity at human KOR expressed in HEK293 cells assessed as reduction of U50,488-induced inhibition of forskolin-induced cAMP accumulation by EIA method. Type of data set: functional, cell-based.
The target of data set [10] is T3, Kappa-type opioid receptor. Nature of the data set: Binding affinity to KOR (unknown origin). The method in brief: (§2)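 Displacement binding on membranes from HEK-293 cells stably expressing cloned human receptors; radioligand [³H]diprenorphine for DOR, [³H]U69,593 for KOR. Compounds tested at 10⁻¹²–10⁻⁴ M, incubated 90 min at 25°C in 100 mM Tris-HCl with 0.3% BSA. Nonspecific binding defined with cold ligand. Filter-bound radioactivity counted by liquid scintillation. Ki from IC50 via Cheng-Prusoff. Run in triplicate.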

The nature of data set [11]: Stability in mouse serum after 3 hrs by RP-HPLC and ESI-MS analysis. Type of data set: ADME, cell-free. The method in brief: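 Compound incubated in mouse serum for 3 h to assess enzymatic stability.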
For data set [12], the system named is Mus musculus. The data set can be described thus: Antinociceptive activity in mouse model of visceral pain assessed as reduction in AcOH-induced stretching or writhing responses dosed intraperitoneally 5 mins before AcOH challenge. Type of data set: functional. The procedure, abridged: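 Mice given 0.6% w/v AcOH in water ip (0.1 ml/10 g). Compound (0.5-10 mg/kg) or vehicle given ip 5 min earlier. Stretching/writhing counted for 10 min after AcOH. 6-8 mice per group, mean ± SEM; ED50 derived from the dose-response; Dunnett test after ANOVA.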

Data set [13] has as its system Mus musculus. The data set can be described thus: Antinociceptive activity in mouse model of visceral pain assessed as reduction in AcOH-induced stretching or writhing responses at 10 mg/kg, ip 5 mins before AcOH challenge and co-administered with 30 mg/kg, ip opioid antagonist NLX 15 mins before compound dosing. Type of data set: functional, organism-based.
Data set [14] relates to Mus musculus. The data set can be described thus: Antinociceptive activity in mouse model of visceral pain assessed as reduction in AcOH-induced stretching or writhing responses at 10 mg/kg, ip 5 mins before AcOH challenge and co-administered with 10 mg/kg, ip DOR antagonist NTD 30 mins before compound dosing. The format is functional, organism-based. Background: Writhing tests count abdominal constrictions after an irritant is injected.

For data set [15], the system named is Mus musculus. The data set can be described thus: Antinociceptive activity in mouse model of visceral pain assessed as reduction in AcOH-induced stretching or writhing responses at 10 mg/kg, ip 5 mins before AcOH challenge and co-administered with 10 mg/kg, ip KOR antagonist norBNI 10 mins before compound dosing. The format is functional, organism-based.
Data set [16] concerns Mus musculus. Nature of the data set: Effect on spontaneous locomotor activity in mouse model of visceral pain at 0.5 to 10 mg/kg, ip dosed 5 mins before AcOH challenge measured within 6 hrs. The format is ADME, organism-based. The following applies: in vivo.
The test system of data set [17] is Mus musculus. The data set can be described thus: Effect on circling behavior in mouse model of visceral pain at 0.5 to 10 mg/kg, ip dosed 5 mins before AcOH challenge measured within 6 hrs. Type of data set: ADME, organism-based. The note with it: in vivo.
Data set [18] can be described thus: Toxicity in mouse model of visceral pain assessed as induction of straub tail at 0.5 to 10 mg/kg, ip dosed 5 mins before AcOH challenge measured within 6 hrs. Type of data set: organism-based. The following applies: in vivo.
Data set [19] concerns Mus musculus. Nature of the data set: Effect on grooming behavior in mouse model of visceral pain at 0.5 to 10 mg/kg, ip dosed 5 mins before AcOH challenge measured within 6 hrs. Type of data set: ADME, organism-based. The note with it: in vivo.
Data set [20] deals with T1, Mu-type opioid receptor. Nature of the data set: Binding affinity to MOR (unknown origin). The procedure, abridged: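 Test compounds were run at 10⁻¹²-10⁻⁴ M, incubated 90 min at 25°C in 100 mM Tris-HCl with 0.3% BSA. Nonspecific binding was defined with cold ligand. Filter-trapped radioactivity was counted by liquid scintillation, with filters presoaked in 0.3% polyethylenimine. Assays were run in triplicate. Ki was derived from IC50 by Cheng-Prusoff.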

Data set [21] deals with T2, Delta-type opioid receptor. The data set can be described thus: Binding affinity to DOR (unknown origin). The procedure, abridged: as §2
Data set [22] in a line: Antagonist activity against KOR in rabbit vas deferens smooth muscles assessed as inhibition of asimadoline-induced response. The following applies: Oryctolagus cuniculus.

Calls of active or inactive are those of the source. The rule behind the calls is not given here. Non-standard residues stand in square brackets, D forms with d. Residues, ends and D or L forms follow the SMILES beside them. Where only a bound is given, the exact number is not on record here.

T1 sequence (P35372 whole entry): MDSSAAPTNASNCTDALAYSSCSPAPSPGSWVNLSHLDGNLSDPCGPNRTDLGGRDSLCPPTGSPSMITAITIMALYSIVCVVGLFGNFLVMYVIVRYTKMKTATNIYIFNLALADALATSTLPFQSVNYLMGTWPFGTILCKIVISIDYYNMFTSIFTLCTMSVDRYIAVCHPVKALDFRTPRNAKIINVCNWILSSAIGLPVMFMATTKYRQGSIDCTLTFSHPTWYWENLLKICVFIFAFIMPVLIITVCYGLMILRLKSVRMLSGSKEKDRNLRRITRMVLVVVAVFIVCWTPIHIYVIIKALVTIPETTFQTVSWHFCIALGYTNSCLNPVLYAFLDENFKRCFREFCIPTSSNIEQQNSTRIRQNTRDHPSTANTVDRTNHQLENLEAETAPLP
T3 sequence (P41145 whole entry): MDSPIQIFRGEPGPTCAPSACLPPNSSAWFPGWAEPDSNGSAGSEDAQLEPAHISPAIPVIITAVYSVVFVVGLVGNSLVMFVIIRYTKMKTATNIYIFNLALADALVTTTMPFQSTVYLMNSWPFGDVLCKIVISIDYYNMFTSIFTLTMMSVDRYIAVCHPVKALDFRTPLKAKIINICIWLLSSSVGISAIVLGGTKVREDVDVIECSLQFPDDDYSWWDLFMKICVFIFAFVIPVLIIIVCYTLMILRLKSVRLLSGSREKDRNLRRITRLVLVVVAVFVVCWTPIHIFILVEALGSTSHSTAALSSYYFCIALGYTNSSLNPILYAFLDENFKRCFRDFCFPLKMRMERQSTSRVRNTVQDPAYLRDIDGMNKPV

Usually Ki stands for a measure of affinity in units of concentration, obtained from inhibition or displacement. The low end stands for a stronger hold on the target, the high end for a looser hold on the target. As for `C[C@@H]1NC(=O)[C@H](Cc2c[nH]c3ccccc23)NC(=O)[C@@H](Cc2ccccc2)NC(=O)[C@H]2CCCN2C1=O`, the inhibition constant Ki at Mu-type opioid receptor [1] is greater than 100000 nM; in data set [2], greater than 100 µM; in data set [3], greater than 100 µM.

Usually inhibition stands for the drop in the measured response relative to a control, in per cent. With `Cn1cc(C[C@@H]2NC(=O)[C@H](Cc3ccccc3)NC(=O)[C@H]3CCCN3C(=O)[C@H](Cc3ccccc3)NC2=O)c2ccccc21`, the Ki in data set [2] and in data set [3] was greater than 100 µM throughout. The inhibition on Mu-type opioid receptor [4] was less than 50%.

For orientation: IC50 means the concentration that gives 50% inhibition. A higher IC50 goes with a need for much substance. On to `O=C1NCCCC(=O)N2CCC[C@@H]2C(=O)N[C@@H](Cc2ccccc2)C(=O)N[C@H]1Cc1c[nH]c2ccccc12`, for which the Ki in data set [2] was 0.00308 µM; in data set [3] it was greater than 100 µM. Further, the inhibition at Mu-type opioid receptor [4] is less than 50%; in data set [7] it was “Dose-dependent effect”. Besides, the IC50 at Mu-type opioid receptor [5] came to 183 nM. Besides, the outcome at Mu-type opioid receptor [6] was inactive. For the same molecule, the inhibition entry (on Mu-type opioid receptor [8]; in [9]) was “inactive” throughout.

With `O=C1CNC(=O)[C@H](Cc2ccccc2)NC(=O)[C@@H](Cc2c[nH]c3ccccc23)NC(=O)[C@H]2CCCN2C(=O)[C@H](Cc2ccc(O)cc2)N1` (cyclo(FGY[dP][dW])), in data set [10], the Activity came out at 1 ×10⁻⁸ M.

As usually defined, the ED50 is the dose at which the effect has come halfway, by size or by number of responders. Consider `O=C1NCCC(=O)N2CCC[C@@H]2C(=O)N[C@@H](Cc2ccccc2)C(=O)N[C@H]1Cc1c[nH]c2ccccc12`, for which the Ki at Mu-type opioid receptor [1] was 4.1 nM; in data set [2], greater than 100 µM; in data set [3], greater than 100 µM. This molecule gave an IC50 against Mu-type opioid receptor [5] of 6.1 nM. Besides, the inhibition entry (in [7]; at Mu-type opioid receptor [8]; in data set [9]) was “inactive” in each case. Also, the Stability result in data set [11] is recorded as “Stable”. Moreover, the inhibition entry in the data set with Mus musculus [12] is “Dose-dependent effect”. The ED50 in the data set on Mus musculus [12] (ip) worked out at 0.64 mg/kg. For the same molecule, in the data set on Mus musculus [13], the outcome was inactive. Besides, the outcome in the data set with Mus musculus [14] and in the data set with Mus musculus [15] was Active. The Activity result (in the data set on Mus musculus [16]; with Mus musculus [17]; in data set [18]; in the data set on Mus musculus [19]) was “Non-Toxic” throughout.

For orientation: EC50 means the midpoint of the concentration-response curve. In the case of `O=C1N[C@@H](Cc2ccccc2)C(=O)N2CCC[C@@H]2C(=O)N[C@@H](Cc2ccccc2)C(=O)N[C@H]1Cc1c[nH]c2ccccc12` (cyclo(FWF[dP])), the IC50 is 47 nM in [10], 260 nM at Mu-type opioid receptor [20] and 2600 nM in data set [21]. Besides, the EC50 in data set [22] turned out to be 1300 nM. For the same molecule, the Ki at Mu-type opioid receptor [1] was 127 nM; in data set [2], greater than 100 µM; in data set [3] it was 0.032 µM.

Regarding `Cn1cc(C[C@H]2NC(=O)[C@H](Cc3ccccc3)NC(=O)[C@H]3CCCN3C(=O)[C@H](Cc3ccccc3)NC2=O)c2ccccc21`, the inhibition constant (Ki) at Mu-type opioid receptor [1] was greater than 100000 nM; in data set [2], greater than 100 µM; in data set [3], greater than 100 µM.

Consider `C[C@H]1NC(=O)[C@H](Cc2c[nH]c3ccccc23)NC(=O)[C@H](Cc2ccccc2)NC(=O)[C@H]2CCCN2C1=O`, for which the Ki at Mu-type opioid receptor [1] is greater than 100000 nM; in data set [2] it was greater than 100 µM; in data set [3] it was greater than 100 µM.
